Common to all, as to type: protein-complex assay
The target in test [1] is T1, Integrin alpha-IIb/beta-3 (Homo sapiens, UniProt P05106+P08514). In words: Binding affinity for soluble GPIIb/IIIa captured on fibrinogen coated microtiter plate. Put shortly: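 Solid-phase ELISA measuring binding of soluble GPIIbIIIa to fibrinogen coated on a microtiter plate. Values are the average of at least 3 determinations.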
Test [2] deals with T1, Integrin alpha-IIb/beta-3. In words: Binding affinity for soluble GPIIb/IIIa captured on fibrinogen coated microtiter plate; 1:3 mixture enriched in the slower eluting diastereoisomer. The procedure, abridged:
(§1)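 Solid-phase ELISA measuring binding of soluble GPIIbIIIa to plate-coated fibrinogen. Tested as a diastereoisomer-enriched mixture, single determination (n = 1).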

The target in test [3] is T1, Integrin alpha-IIb/beta-3. In words: Binding affinity for soluble GPIIb/IIIa captured on fibrinogen coated microtiter plate; 3:1 mixture enriched in the faster eluting diastereoisomer. The procedure, abridged: as §1

pIC50: −log10 of the molar value.

What is called pIC50 is the negative decadic logarithm of the IC50, by convention in mol/L.

T1 sequence (P05106 27-788 limits assumed): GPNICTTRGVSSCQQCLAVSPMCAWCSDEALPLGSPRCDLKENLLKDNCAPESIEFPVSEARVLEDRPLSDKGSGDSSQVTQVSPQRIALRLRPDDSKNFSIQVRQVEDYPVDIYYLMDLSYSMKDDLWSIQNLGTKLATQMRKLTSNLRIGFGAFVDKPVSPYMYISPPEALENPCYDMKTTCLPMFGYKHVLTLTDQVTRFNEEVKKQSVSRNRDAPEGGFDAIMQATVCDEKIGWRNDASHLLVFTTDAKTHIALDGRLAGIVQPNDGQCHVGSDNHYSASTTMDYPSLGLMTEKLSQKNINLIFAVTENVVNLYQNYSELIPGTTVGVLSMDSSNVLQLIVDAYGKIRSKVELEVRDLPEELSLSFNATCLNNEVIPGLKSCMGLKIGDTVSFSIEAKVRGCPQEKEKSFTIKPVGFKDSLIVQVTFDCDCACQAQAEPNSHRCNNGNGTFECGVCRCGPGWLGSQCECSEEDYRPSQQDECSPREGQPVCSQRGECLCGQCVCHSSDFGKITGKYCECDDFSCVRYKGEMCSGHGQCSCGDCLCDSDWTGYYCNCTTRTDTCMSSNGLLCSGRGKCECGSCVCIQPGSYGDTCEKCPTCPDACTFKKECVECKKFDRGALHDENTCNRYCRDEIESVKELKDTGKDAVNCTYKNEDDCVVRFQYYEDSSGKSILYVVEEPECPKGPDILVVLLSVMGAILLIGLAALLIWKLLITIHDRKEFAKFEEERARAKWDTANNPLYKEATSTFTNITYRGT
T1 sequence (P08514 32-887 limits assumed): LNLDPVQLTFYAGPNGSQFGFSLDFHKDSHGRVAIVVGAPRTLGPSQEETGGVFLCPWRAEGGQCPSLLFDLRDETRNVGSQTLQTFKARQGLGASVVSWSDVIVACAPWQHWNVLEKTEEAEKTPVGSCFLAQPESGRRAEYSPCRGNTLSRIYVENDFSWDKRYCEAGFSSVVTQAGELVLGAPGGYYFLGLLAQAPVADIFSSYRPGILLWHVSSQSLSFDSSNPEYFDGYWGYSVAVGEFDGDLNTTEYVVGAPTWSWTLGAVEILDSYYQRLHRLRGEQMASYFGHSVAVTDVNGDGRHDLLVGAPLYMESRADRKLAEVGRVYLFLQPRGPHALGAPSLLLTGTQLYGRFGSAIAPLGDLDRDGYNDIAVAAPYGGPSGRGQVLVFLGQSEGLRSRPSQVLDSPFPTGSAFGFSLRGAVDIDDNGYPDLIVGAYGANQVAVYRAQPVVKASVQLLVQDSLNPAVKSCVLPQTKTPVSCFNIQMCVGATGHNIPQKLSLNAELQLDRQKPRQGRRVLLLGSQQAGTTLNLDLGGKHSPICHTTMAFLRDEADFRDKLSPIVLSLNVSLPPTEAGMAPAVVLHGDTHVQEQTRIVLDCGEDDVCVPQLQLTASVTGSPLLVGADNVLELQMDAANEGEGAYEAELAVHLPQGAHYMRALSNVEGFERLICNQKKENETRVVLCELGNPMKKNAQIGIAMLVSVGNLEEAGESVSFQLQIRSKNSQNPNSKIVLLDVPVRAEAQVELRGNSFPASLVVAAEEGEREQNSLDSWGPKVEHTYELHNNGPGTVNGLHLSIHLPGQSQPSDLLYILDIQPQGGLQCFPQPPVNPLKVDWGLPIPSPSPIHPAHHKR
T1 sequence (P08514 891-1039 limits assumed): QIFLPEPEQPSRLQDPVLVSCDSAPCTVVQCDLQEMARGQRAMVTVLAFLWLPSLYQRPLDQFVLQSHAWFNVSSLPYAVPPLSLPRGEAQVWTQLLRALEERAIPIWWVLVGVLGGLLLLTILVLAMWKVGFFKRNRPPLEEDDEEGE

In test [1], `CN1C(=O)CN(CCC(=O)O)C(=O)c2cc(C#Cc3ccc(C(=N)N)cc3)ccc21` gave a pIC50 of 7.96. Turning to `C[C@@H](CC(=O)O)N1CC(=O)N(C)c2c(Cl)cc(C#Cc3ccc(C(=N)N)cc3)cc2C1=O`, the pIC50 in test [1] was 8.15.

On to `C[C@H](CC(=O)O)N1CC(=O)N(C)c2ccc(C#Cc3ccc(C(=N)N)cc3)cc2C1=O`, for which, in test [1], the pIC50 was 7.22.

For `C[C@@H](CC(=O)O)N1CC(=O)N(C(C)(C)C)c2ccc(C#Cc3ccc(C(=N)N)cc3)cc2C1=O`, the results for the pIC50 in test [2] and in test [3] were 7.92 and 8.52, respectively. Molecule `C[C@@H](CC(=O)O)N1CC(=O)N(C)c2ccc(C#Cc3ccc(C(=N)N)cc3)cc2C1=O` gave a pIC50 in test [1] of 8.30.

Consider `C[C@@H](CC(=O)O)N1CC(=O)N(C(C)(C)C)c2c(Cl)cc(C#Cc3ccc(C(=N)N)cc3)cc2C1=O` (stereo in doubt; 9), for which the pIC50 in test [1] was 8.70. With `C[C@@H](CC(=O)O)N1CC(=O)N(C(C)(C)C)c2c(Cl)cc(C#Cc3ccc(C(=N)N)cc3)cc2C1=O` (stereo in doubt; 10), in test [1], the pIC50 was 6.85.

In the case of `C[C@H](CC(=O)O)N1CC(=O)N(C(C)(C)C)c2c(Cl)cc(C#Cc3ccc(C(=N)N)cc3)cc2C1=O` (stereo in doubt; 11), the pIC50 in test [1] was 7.74.

As to `C[C@H](CC(=O)O)N1CC(=O)N(C(C)(C)C)c2c(Cl)cc(C#Cc3ccc(C(=N)N)cc3)cc2C1=O` (stereo in doubt; 12), the pIC50 in test [1] was 7.19.

Source of the values: ChEMBL document CHEMBL1129954, “From peptide to non-peptide. 3. Atropisomeric GPIIbIIIa antagonists containing the 3,4-dihydro-1H-1,4-benzodiazepine-2,5-dione nucleus” (J Med Chem, 1997).
